In general, IC50 refers to the concentration that inhibits the measured activity by half.

We go through 1 molecule from ChEMBL document CHEMBL5236552, “Discovery of Soticlestat, a Potent and Selective Inhibitor for Cholesterol 24-Hydroxylase (CH24H)” (J Med Chem, 2021).

The structures appear in SMILES notation.

Assay type in all cases: functional, cell-based
Test [1] can be described thus: Inhibition of cortisol synthesis in human NCI-H295R cells by Enzyme immunoassay. The procedure, abridged:
(§1)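 H295R adrenocortical cells grown in DMEM/F12 with 2.5% Nu-serum and 1% ITS-plus, seeded at 5×10^4 per well for three nights, then primed two nights with 20 µM forskolin. Cells washed, then exposed overnight to compound in DMEM/F12 with 1% ITS-plus and 20 µM forskolin. Cortisol, testosterone, aldosterone and corticosterone in the supernatant measured by competitive EIA against a calibration curve; triplicate, mean ± SEM.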

Test [2] is described as follows: Inhibition of corticosterone synthesis in human NCI-H295R cells by Enzyme immunoassay. The procedure, abridged:
as §1

The nature of test [3]: Inhibition of aldosterone synthesis in human NCI-H295R cells by Enzyme immunoassay. The procedure, abridged:
as §1

Test [4] can be described thus: Inhibition of testosterone synthesis in human NCI-H295R cells by Enzyme immunoassay. The procedure, abridged: as §1

In the case of `CC(=O)N1CCN(c2ccc(OCC3COC(Cn4ccnc4)(c4ccc(Cl)cc4Cl)O3)cc2)CC1` (centres undefined) [KETOCONAZOLE], the IC50 is 440 nM in test [1], 2500 nM in test [2], 1400 nM in test [3] and 340 nM in test [4].
